The record followed here is ChEMBL document CHEMBL1811775, “Brominated arginine-derived alkaloids from the red sea sponge Suberea mollis” (J Nat Prod, 2011).

Converted amounts (≈) assume the structure as drawn. The source made the active and inactive calls. No cut-off for these calls is given here.

Assay [1] relates to Staphylococcus aureus. Nature of the assay: Antibacterial activity against Staphylococcus aureus ATCC 6538P after 24 hrs by agar diffusion method. Format: functional. The essentials:
(§1)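 Agar cup diffusion against the listed ATCC strains. Each compound was dissolved at 1 mg/mL in DMF, and 100 μL was placed in each cup. Plates were incubated at 37 C for 24 h, and the inhibition zone diameters were measured in mm.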
(A growth-free zone around the sample is the usual read-out of agar diffusion tests.)

Another assay relates to Escherichia coli. Nature of the assay: Antibacterial activity against Escherichia coli ATCC 35218 after 24 hrs by agar diffusion method. The format is functional. The essentials: as §1
Assay [2] deals with Candida albicans. As to the kind of experiment: Antifungal activity against Candida albicans ATCC 2091 after 24 hrs by agar diffusion method. The format is functional. The essentials:
as §1

In assay [3] the test system is Klebsiella pneumoniae. Nature of the assay: Antibacterial activity against Klebsiella pneumoniae ATCC 10032 after 24 hrs by agar diffusion method. Format: functional, organism-based. The essentials:
as §1

Assay [4] relates to Pseudomonas aeruginosa. Nature of the assay: Antibacterial activity against Pseudomonas aeruginosa ATCC 9027 after 24 hrs by agar diffusion method. The format is functional, organism-based. The essentials:
as §1

Assay [5] deals with Klebsiella pneumoniae. Nature of the assay: Antibacterial activity against Klebsiella pneumoniae ATCC 10032 at 30 ug/disk after 24 hrs by agar diffusion method. The format is functional. Conditions: ATCC 10032, 24 h, read-out: IZ. The essentials: (§2)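 Reference drugs were tested in the same agar diffusion series at the stated loads: chloramphenicol 30 μg/disk, ciprofloxacin 5 μg/disk, erythromycin 15 μg/disk, and clotrimazole 10 mg/mL (100 μL). Plates were read at 37 C for 24 h, and inhibition zones were recorded in mm.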

The subject of assay [6] is Staphylococcus aureus. As to the kind of experiment: Antibacterial activity against Staphylococcus aureus ATCC 6538P at 30 ug/disk after 24 hrs by agar diffusion method. The conditions noted are these: read-out: IZ. The format is functional. The essentials: as §2
The subject of assay [7] is Pseudomonas aeruginosa. As to the kind of experiment: Antibacterial activity against Pseudomonas aeruginosa ATCC 9027 at 30 ug/disk after 24 hrs by agar diffusion method. The format is functional. The conditions noted are these: ATCC 9027, 24 h, read-out: IZ. The essentials:
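Agar diffusion against P. aeruginosa ATCC 9027, using reference antibiotic disks at 30 μg/disk. Plates incubated at 37 C for 24 h, and the inhibition zone diameter read in mm.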

The subject of assay [8] is Pseudomonas aeruginosa. As to the kind of experiment: microbe, parasite or virus in culture. Conditions: ATCC 9027, 24 h, read-out: IZ.
The subject of assay [9] is Candida albicans. As to the kind of experiment: Antifungal activity against Candida albicans ATCC 2091 at 10 mg/mL after 24 hrs by agar diffusion method. Format: functional. Conditions: ATCC 2091, 24 h, read-out: IZ. The essentials:
as §2

In a further assay the test system is HeLa. Nature of the assay: Cytotoxicity against human HeLa cells after 72 hrs by MTT assay. Format: functional, cell-based. The essentials: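 HeLa cells were plated overnight at 37 C in 5% CO2. Samples were serially diluted 1:4 down the plate, with adriamycin and DMSO as controls. After 72 h, viability was read at 490 nm as MTS reduction to formazan. IC50 (μg/mL) was calculated from the dilution series.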
A general note: Formazan colour is commonly taken as a measure of viable cells.

Assay [10] concerns Staphylococcus aureus. As to the kind of experiment: Antibacterial activity against Staphylococcus aureus ATCC 6538P at 15 ug/disk after 24 hrs by agar diffusion method. The format is functional. Conditions: read-out: IZ. The essentials: as §2
In assay [11] the test system is Radical scavenging activity. Nature of the assay: Antioxidant activity assessed as DPPH radical scavenging activity after 30 mins by TLC […] assay. Format: functional. The essentials:
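TLC autographic DPPH assay. Samples at 1 mg/mL in MeOH were spotted at 6 μg each as 4 mm spots, with vitamin E as the positive control. The plate was sprayed with 0.2% (w/v) DPPH in MeOH, and scavenging spots were read 30 min after spraying.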

Take `COc1c(Br)cc(/C=C/C(=O)N[C@H](CCCNC(=N)N)C(=O)O)cc1Br`: the result in the assay on Staphylococcus aureus [1], in the assay with Escherichia coli, in the assay with Candida albicans [2], with Klebsiella pneumoniae [3] and with Pseudomonas aeruginosa [4] was inactive.

`COc1ccc(/C=C/C(=O)N[C@H](CCCNC(=N)N)C(=O)O)cc1Br`: the result in the assay with Staphylococcus aureus [1], with Escherichia coli, in the assay on Candida albicans [2], with Klebsiella pneumoniae [3] and in the assay with Pseudomonas aeruginosa [4] was inactive.

As for `COC1=C(Br)[C@H](O)[C@@]2(C=C1Br)CC(C(=O)NCCCCNC(=O)C1=NO[C@]3(C=C(Br)C(OC)=C(Br)[C@@H]3O)C1)=NO2` [AEROTHIONIN], the “inhibition zone (IZ)” value in the assay on Staphylococcus aureus [1] stood at 5 mm. In addition, the result in the assay on Candida albicans [2] was inactive.

`O=C(N[C@H](CO)[C@H](O)c1ccc([N+](=O)[O-])cc1)C(Cl)Cl` [CHLORAMPHENICOL]: the zone of inhibition at 30 µg/disc in the assay on Klebsiella pneumoniae [5] amounted to 10 mm; with Staphylococcus aureus [6] it was 9 mm; with Pseudomonas aeruginosa [7] it was 7 mm.

As to `O=C(O)c1cn(C2CC2)c2cc(N3CCNCC3)c(F)cc2c1=O` [CIPROFLOXACIN], the zone of inhibition at 5 µg/disc in the assay with Pseudomonas aeruginosa [8] was 8 mm.

For the molecule `Clc1ccccc1C(c1ccccc1)(c1ccccc1)n1ccnc1` [CLOTRIMAZOLE], the zone of inhibition at 10000 µg/mL with Candida albicans [9] turned out to be 28 mm.

With `NC(=O)CC1(O)C=C(Cl)C(=O)C(Cl)=C1` [DICHLOROVERONGIAQUINOL], in the assay with Escherichia coli, the “inhibition zone (IZ)” value was 15 mm. Moreover, the result with Candida albicans [2] was inactive. Moreover, the IC50 (commonly the midpoint of a concentration-inhibition curve) in the assay on HeLa was determined as 13 µg/mL (≈ 55.1 µM).

For the molecule `CC[C@H]1OC(=O)[C@H](C)[C@@H](O[C@H]2C[C@@](C)(OC)[C@@H](O)[C@H](C)O2)[C@H](C)[C@@H](O[C@@H]2O[C@H](C)C[C@H](N(C)C)[C@H]2O)[C@](C)(O)C[C@@H](C)C(=O)[C@H](C)[C@@H](O)[C@]1(C)O` [ERYTHROMYCIN], in the assay with Staphylococcus aureus [10], the zone of inhibition at 15 µg/disc was determined as 8 mm.

With `COC1=C(Br)[C@H](O)[C@@]2(C=C1Br)CC(C(=O)NCCCCNC(=N)N)=NO2` [PUREALDIN L], the “inhibition zone (IZ)” value in the assay on Staphylococcus aureus [1] was 5 mm. Moreover, the result in the assay on Candida albicans [2] was inactive.

For the molecule `COc1ccc(O)c(CC(N)=O)c1Br` [SUBEREAPHENOL], the “inhibition zone (IZ)” value in the assay with Staphylococcus aureus [1] is reported as 10 mm; in the assay with Escherichia coli, 18 mm; in the assay on Candida albicans [2] it was 20 mm. Further, in assay [11], the outcome was Active. Besides, in the assay on HeLa, half-maximal inhibition (IC50) was put at 19 µg/mL (≈ 73.1 µM).
